Data from ChEMBL document CHEMBL1144339, “Synthesis and activity of oleanolic acid derivatives, a novel class of inhibitors of osteoclast formation” (2005).

Each compound was assayed on Osteoclast-like (assay: Percent inhibition of tartrate resistant acid phosphatase positive osteoclast like multinucleated cells formation by 1-alpha, 25-dihydroxy vitamin D3 in mouse bone marrow cells).
Assay type: functional
Set-up: concentration or dose not given beside the values
Procedure, shortened: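 Run as a co-culture assay. Formation of osteoclast-like multinucleated cells was induced with 1α,25-dihydroxy vitamin D₃.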
CC1(C)CC[C@]2(C(=O)NCC(=O)O)CC[C@]3(C)C(=CC[C@@H]4[C@@]5(C)CC[C@H](O)C(C)(C)[C@@H]5CC[C@]43C)[C@@H]2C1 showed an Inhibition of 61.5%. CCC(C)C(NC(=O)[C@]12CCC(C)(C)C[C@H]1C1=CC[C@@H]3[C@@]4(C)CC[C@H](O)C(C)(C)C4CC[C@@]3(C)[C@]1(C)CC2)C(=O)O (stereo partly specified) gave an Inhibition of 53.5%. With CC1(C)CC[C@]2(C(=O)NC(Cc3ccccc3)C(=O)O)CC[C@]3(C)C(=CC[C@@H]4[C@@]5(C)CC[C@H](O)C(C)(C)C5CC[C@]43C)[C@@H]2C1 (stereo partly specified) the Inhibition was 16.3%. CC1(C)CC[C@]2(C(=O)O)CC[C@]3(C)C(=CC(=O)[C@@H]4[C@@]5(C)CC[C@H](O)C(C)(C)C5CC[C@]43C)[C@@H]2C1 (stereo partly specified) gave an Inhibition of 38.5%. Work on CCC(C)C(NC(=O)[C@]12CCC(C)(C)C[C@H]1C1=CC(=O)[C@@H]3[C@@]4(C)CC[C@H](O)C(C)(C)C4CC[C@@]3(C)[C@]1(C)CC2)C(=O)O (stereo partly specified) yielded an Inhibition of 62%. CC(C)CC(NC(=O)[C@]12CCC(C)(C)C[C@H]1C1=CC(=O)[C@@H]3[C@@]4(C)CC[C@H](O)C(C)(C)C4CC[C@@]3(C)[C@]1(C)CC2)C(=O)O (stereo partly specified) showed an Inhibition of 69.5%. CC(C)CC(NC(=O)[C@]12CCC(C)(C)C[C@H]1C1=CC[C@@H]3[C@@]4(C)CC[C@H](O)C(C)(C)C4CC[C@@]3(C)[C@]1(C)CC2)C(=O)O (stereo partly specified) was tested, and the Inhibition was 51.2%. CC1(C)CC[C@]2(C(=O)N3CCCC3C(=O)O)CC[C@]3(C)C(=CC(=O)[C@@H]4[C@@]5(C)CC[C@H](O)C(C)(C)C5CC[C@]43C)[C@@H]2C1 (stereo partly specified) was tested, and the Inhibition was 40.3%. For CC1(C)CC[C@]2(C(=O)O)CC[C@]3(C)C(=CC[C@@H]4[C@@]5(C)CC[C@H](O)C(C)(C)C5CC[C@]43C)[C@@H]2C1 (stereo partly specified), the Inhibition was 27.6%. For CC(C)C(NC(=O)[C@]12CCC(C)(C)C[C@H]1C1=CC(=O)[C@@H]3[C@@]4(C)CC[C@H](O)C(C)(C)C4CC[C@@]3(C)[C@]1(C)CC2)C(=O)O (stereo partly specified), the Inhibition was 59%. CC1(C)CC[C@]2(C(=O)NC(Cc3ccccc3)C(=O)O)CC[C@]3(C)C(=CC(=O)[C@@H]4[C@@]5(C)CC[C@H](O)C(C)(C)C5CC[C@]43C)[C@@H]2C1 (stereo partly specified) was tested, and the Inhibition was 36.5%. With CC(NC(=O)[C@]12CCC(C)(C)C[C@H]1C1=CC[C@@H]3[C@@]4(C)CC[C@H](O)C(C)(C)C4CC[C@@]3(C)[C@]1(C)CC2)C(=O)O (stereo partly specified) the Inhibition was 87.8%. CC1(C)CC[C@]2(C(=O)N3CCCC3C(=O)O)CC[C@]3(C)C(=CC[C@@H]4[C@@]5(C)CC[C@H](O)C(C)(C)C5CC[C@]43C)[C@@H]2C1 (stereo partly specified) was tested, and the Inhibition was 21%. In the case of CC1(C)CC[C@]2(C(=O)NCC(=O)O)CC[C@]3(C)C(=CC(=O)[C@@H]4[C@@]5(C)CC[C@H](O)C(C)(C)C5CC[C@]43C)[C@@H]2C1 (stereo partly specified), the Inhibition was 83.3%. For CC(NC(=O)[C@]12CCC(C)(C)C[C@H]1C1=CC(=O)[C@@H]3[C@@]4(C)CC[C@H](O)C(C)(C)C4CC[C@@]3(C)[C@]1(C)CC2)C(=O)O (stereo partly specified), the Inhibition was 76.3%. CC(C)C(NC(=O)[C@]12CCC(C)(C)C[C@H]1C1=CC[C@@H]3[C@@]4(C)CC[C@H](O)C(C)(C)C4CC[C@@]3(C)[C@]1(C)CC2)C(=O)O (stereo partly specified) was tested, and the Inhibition was 41.3%.
